Test results published in ChEMBL document CHEMBL4732186, “Targeting the transmembrane domain 5 of latent membrane protein 1 using small molecule modulators” (Eur J Med Chem, 2021).

Experiments:
Escherichia coli = test: Antibacterial activity against Escherichia coli FHK12; type: ADME, organism-based
Outline: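 FHK12 E. coli transformed by heat shock (42 °C, 90 s) with the ToxR7-TMD-5 plasmid. Grown in LB with 0.0025% arabinose and 30 µg/mL chloramphenicol plus a range of test-compound concentrations, shaken at 37 °C for 20 h, five replicate cultures. Growth read as OD at 600 nm.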

[1] = Inhibition of recombinant EpsteinBarr virus Transmembrane domain 5 of latent membrane protein 1 transformed into Escherichia coli FHK12 cells assessed as disruption of oligomerization by measuring ToxR transcription activity assay; parameters: species or system human gammaherpesvirus 4
[2] = Binding affinity to EpsteinBarr virus Transmembrane domain 5 of latent membrane protein 1 assessed as dissociation constant by spectrofluorimetric analysis; parameters: species or system human gammaherpesvirus 4
[3] = Apparent permeability in dog MDCK cells measured after 150 mins; type: ADME, cell-based, Canis lupus familiaris
Outline: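 MDCK cells (passage 20-35) seeded at 5×10^4 cells/well on 0.4 µm Transwell inserts and grown 4-5 days to confluence. Monolayers washed with HBSS pH 7.4 and equilibrated 30 min. Compound added apically or basolaterally; receiver side sampled at 150 min, then frozen and lyophilized. TEER checked afterward for monolayer integrity.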

human gammaherpesvirus 4 = test: Potency index, ratio of IC50 of pentamidine to IC50 of compound for inhibition of recombinant EpsteinBarr virus Transmembrane domain 5 of latent membrane protein 1 transformed into FHK12 cells by ToxR assay
Outline: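 ToxR7-TMD-5 plasmid heat-shocked into FHK12 E. coli; cultures in LB with 0.0025% arabinose and 30 µg/mL chloramphenicol with graded compound concentrations, five replicates, shaken 37 °C for 20 h. Cells lysed with Z buffer/SDS, then ONPG (0.4% w/v) added; β-galactosidase followed at 405 nm for 20 min at 28 °C.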

Structure (SMILES)	IC50 (Escherichia coli) [µM]	IC50 [1] [µM]	Kd [2] [µM]	Papp at 2.5 h [3] [×10⁻⁶ cm/s]	Ratio IC50 (human gammaherpesvirus 4)
N=C(N)c1ccc(NCCCCCNc2ccc(C(=N)N)cc2)cc1	> 200	31.2	7.3	–	–
N=C(N)c1ccc(NC(=O)CCCCC(=O)Nc2ccc(C(=N)N)cc2)cc1	> 200	42	8.9	–	–
N=C(N)c1ccc(C(=O)NCCCNC(=O)c2ccc(C(=N)N)cc2)cc1	> 200	> 200	–	1.07	–
N=C(N)c1ccc(NC(=O)CCC(=O)Nc2ccc(C(=N)N)cc2)cc1	> 200	112	13.5	–	–
N=C(N)c1ccc(NC(=O)CCCC(=O)Nc2ccc(C(=N)N)cc2)cc1	56.4	0.6	2.6	4.28	15
